Measurements: paper PMC3819105 (Biomaterials science, 2013)
Where a SMILES comes first, the peptide text is derived from it. [ ]: non-standard residue; d: D form. Hica(2S) = CC(C)C[C@H](O)C(=O)O

What was measured:
[1] = Oscillating rheometry of hydrogels; format: physicochemical
Summary of the method: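 Peptide held overnight in water at 30 or 15 mM, cast on a glass slide inside an 8-mm filter-paper ring, and gelled under a PBS overlay for 2 h. PBS removed, parallel-plate frequency sweep 0.1–3.162 Hz at 0.1% strain, harmonic distortion under 10%. For ageing, gels held submerged in PBS at 37°C for 1 or 3 days. Mean ± SD of 3–5 separate gels; G'/G'' at 1 Hz compared by ANOVA-Tukey or t-test, p<0.05.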

[2] = Solubility limit in water; format: physicochemical
[3] = TEM of nanofiber formation and degradation; format: physicochemical; settings: 2 mM in PBS, 37°C, 7 days
C3H10T½ cells = test: 3D microgel cell culture; format: cell-based, mouse; settings: C3H10T½ cells in hydrogel
Summary of the method: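 Cells kept in Eagle's Basal Medium with 10% FBS, L-glutamine, 1 mM sodium pyruvate and non-essential amino acids. They were trypsinized, resuspended at 6,000 cells/µL in 10% sucrose with antibiotics, and mixed 1:2 with 22.5 mM aqueous peptide. The mixture (2,000 cells/µL) was pipetted into culture medium in 4–5 µL droplets to gel. Phase contrast imaging at day 3. MTS at 4 h, 3 and 5 days; mean ± SD of 3 wells.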

[4] = Macroscopic hydrogel degradation visualised with Congo red; format: physicochemical
Summary of the method: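 50 µM Congo red added to the aqueous peptide solution (sonicated, held overnight at room temperature) while making 15 mM gels. Gels pipetted into multi-well dishes, immersed in PBS at 37°C and photographed over 28 days.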

papain = settings: cited from earlier work
α-chymotrypsin = settings: cited from earlier work
trypsin = settings: cited from earlier work

| Compound | Storage modulus of hydrogel ([1]; 30 mM hydrogel, PBS-gelled 2 hours, 0.1% strain, mean of 3 – 5 samples) [kPa] | Storage modulus (G') relative to Q11 hydrogel ([1]; 30 mM hydrogels, PBS-gelled 2 hours, 0.1% strain, calculated at 1 Hz) | Change of hydrogel moduli (G', G'') over time ([1]; hydrogels submerged in PBS, 37°C, up to day 3) | solubility [2] [mM] | Nanofiber state by TEM at day 7 [3] | Proliferation of encapsulated cells (C3H10T½ cells; over 5 days, MTS assay, 3 wells) | Morphology of encapsulated cells (C3H10T½ cells; phase contrast) | Time for which integrity of acellular hydrogel could be maintained ([4]; 15 mM acellular hydrogel, PBS, 37°C) | Gel appearance over 28 days (Congo red stained) ([4]; 15 mM hydrogel, immersed in PBS at 37°C, 28 days, representative of 3 gels) | Resistance to proteolysis (papain) | Resistance to proteolysis (α-chymotrypsin) | Resistance to proteolysis (trypsin) |
| --- | --- | --- | --- | --- | --- | --- | --- | --- | --- | --- | --- | --- |
| CC(=O)N[C@@H](CCC(N)=O)C(=O)N[C@@H](CCC(N)=O)C(=O)N[C@@H](CCCCN)C(=O)N[C@@H](Cc1ccccc1)C(=O)N[C@@H](CCC(N)=O)C(=O)O[C@@H](CC(C)C)C(=O)N[C@@H](CCC(N)=O)C(=O)N[C@@H](Cc1ccccc1)C(=O)N[C@@H](CCC(=O)O)C(=O)N[C@@H](CCC(N)=O)C(=O)N[C@@H](CCC(N)=O)C(N)=O [Depsi-L] (Ac-QQKFQ[Hica(2S)]QFEQQ-NH2; N-terminus assumed) | > 100 | about 6 times | decreased significantly | ≥ 30 | shorter and thinner | proliferated | more spread morphology | about 14 days | faded and disappeared |  |  |  |
| (AEAEAKAK)2 |  |  |  |  |  |  |  |  |  | highly resistant | highly resistant | highly resistant |
